The record followed here is paper PMC3518043 (Biochemistry, 2012).

Holding throughout (assay type): binding
Assay [1] relates to unmodified histone H3 N-terminus (first eleven amino acids). The assay can be described thus: Amplified Luminescent Proximity Homogeneous Assay. The conditions noted are these: 10 μM protein, only biotin- or only 6×His-peptide. An outline of the steps: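 Recombinant CHD5 PHD constructs and H3 (1-11) peptides carrying either a 6×His tag or biotin were diluted in StabilCoat buffer to final 10 μM protein and 1 μM peptide. Mixtures shaken 30 min at ambient temperature. Donor and acceptor beads added at 15 μg/mL each (working), then shaken 30 min in the dark. Emission read at 570/100 nm with ALPHA filters.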

The subject of assay [2] is histone H3 tail peptide (1-12). In words: 1H,15N HSQC NMR titration with H3 peptide. The conditions noted are these: 0.1 mM 15N-labeled PHD1-2; H3 (1-12). An outline of the steps: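 15N-labelled CHD5 PHD1-2 expressed in E. coli BL21(DE3) pLysS grown in 15NH4Cl minimal medium and induced with 0.5 mM IPTG. GST fusion purified on glutathione agarose and tag cleaved with PreScission protease. Buffer was 20 mM Tris pH 6.8, 150 mM NaCl, 3 mM DTT. 1H,15N HSQC spectra of 0.1 mM protein recorded at 600 MHz with increasing amounts of H3 (1-12) peptide.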

Assay [3] relates to histone H3 combinatorial peptide library. The assay can be described thus: on-bead 5,000-member combinatorial histone H3 library screen. The note with it: for occurrence of peptides with high methylation at H3K4 (me2/3) / occurrence of peptides with low methylation at H3K4 (K4unmod and K4me): PHD1-2 screen. An outline of the steps: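 One-bead-one-peptide H3 combinatorial library (5,000 members) incubated sequentially with GST-tagged PHD fingers, GST-specific primary antibody, biotinylated secondary antibody, then streptavidin-alkaline phosphatase for bead detection.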

Another assay concerns histone H3 N-terminus. The assay can be described thus: overall signal intensity in histone peptide array / peptide screens. The conditions noted are these: both peptide screens; at the same molar concentrations.
The subject of assay [4] is immobilized histone H3 (1-11). In words: surface plasmon resonance. On the technique in general: SPR reads the build-up and loss of mass on a sensor chip optically.
[5] abbreviates: bivalent binding model (bivalent analyte), pH 7.5.

B1: PHD1-2: tandem PHD-fingers of CHD5 (338-468), GST fusion in pGEX-KG; tag cleaved for SPR and NMR (protein)
chain: YETDHQDYCEVCQQGGEIILCDTCPRAYHLVCLDPELEKAPEGKWSCPHCEKEGIQWEPKDDDDEEEEGGCEEEEDDHMEFCRVCKDGGELLCCDACPSSYHLHCLNPPLPEIPNGEWLCPRCTCPPLKGK
modifications: left off: GST, end not stated, kept
As for B1, the “ALPHA signal with either functionalized peptide alone” value in assay [1] was “no signal above background”. Moreover, the “binding events in NMR titration” value in assay [2] is on record as “two distinct binding events”. Besides, the “occurrence of unmodified lysine-4 among positive beads” value in assay [3] (H3K4unmod, MALDI-TOF identification) is listed as 44 out of 90. In assay [3] (H3T3ph), the “occurrence of H3T3 phosphorylation among positive beads” value is given as 0 out of 90. For the same molecule, the “occurrence of H3T6 phosphorylation among positive beads” value in assay [3] (H3T6ph) is 0 out of 90. Moreover, in assay [3] (all peptides), the “occurrence of peptides with high methylation at H3K4 (me2/3)” value worked out at 13%; the “occurrence of peptides with low methylation at H3K4 (K4unmod and K4me)” value came out at 74%. Also, in assay [3] (peptides also containing R2me2a or R2me2s), the “occurrence of peptides with high methylation at H3K4 (me2/3)” value worked out at 6%. In addition, the “occurrence of peptides with low methylation at H3K4 (K4unmod and K4me)” value in assay [3] (peptides only containing Rme2a/s at H3R2) stood at 91%. Further, in the assay on histone H3 N-terminus, the “overall signal intensity compared to either domain alone” value was “notably higher”. Moreover, the “increase in affinity (lower Kd) compared with PHD1 and PHD2 alone” value in assay [4] (1:1 Langmuir model) is given as 4-11 fold. In addition, the off-rate kd in assay [4] (1:1 Langmuir model, biotinylated H3 (1-11) on SA chip, pH 7.5) turned out to be 0.00348 ± 5e-05 s⁻¹. Moreover, in assay [4] (setting [5]), the ka1 worked out at 324 ± 11 M⁻¹ s⁻¹, the ka2 is on record as 2.9×10^−5 ± 1×10^−6 1/RUs, the kd1 came to 0.120 ± 0.005 s⁻¹ and the kd2 was found to be 0.00218 ± 3e-05 s⁻¹. Also, the “slower last off-rate (kd) compared with individual domains” value in assay [4] (last off-rate of PHD1-2 vs kd values of individual domains) is 5-6 fold.
